These results are taken from ChEMBL document CHEMBL2069265, “Synthesis and biological evaluation of optically active conjugated γ- and δ-lactone derivatives” (2012).

In one assay the test system is Bacillus subtilis. Briefly: Antibacterial activity against Bacillus subtilis ATCC 6633 at 50 mg/ml after 24 hrs by disc diffusion method. It is filed as functional, organism-based. A digest of the protocol:
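Disc diffusion on LB agar plates inoculated with 10^6 cells/mL. 6 mm filter discs saturated with 50 µL of compound solution (10–100 mg/mL in DMSO or methanol), placed on plates and incubated at 37 °C for 24 h. Inhibition zone diameter read; zones of 7 mm or more scored as susceptible. Solvent discs tested; gentamicine disc (10 mg/mL) as positive control.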

Another assay relates to Staphylococcus aureus. Briefly: Antibacterial activity against Staphylococcus aureus ATCC 6538 at 50 mg/ml after 24 hrs by disc diffusion method. The conditions noted are these: ATCC 6538, 24 h, read-out: DIZ. It is filed as functional. A digest of the protocol:
(§1)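 Disc diffusion on LB agar seeded at 10^6 cells/mL. 6 mm discs are saturated with 50 µL compound solution in DMSO or methanol and incubated at 37 °C for 24 h. Inhibition zones of 7 mm or more are counted as susceptible. Solvent discs are run, with streptomycine discs (10 mg/mL) as positive control.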

The subject of another assay is Escherichia coli. Briefly: Antibacterial activity against Escherichia coli ATCC 3509 at 50 mg/ml after 24 hrs by disc diffusion method. It is filed as functional. The conditions noted are these: ATCC 3509, 24 h, read-out: DIZ. A digest of the protocol: as §1

In the case of GENTAMICIN, the inhibition zone (IZ) in the assay with Bacillus subtilis was 17 mm.
With `CN[C@@H]1[C@H](O[C@H]2[C@H](O[C@H]3[C@H](O)[C@@H](O)[C@H](N=C(N)N)[C@@H](O)[C@@H]3N=C(N)N)O[C@@H](C)[C@]2(O)C=O)O[C@@H](CO)[C@H](O)[C@H]1O` [STREPTOMYCIN], the zone of inhibition at 50000 µg/mL turned out to be 15 mm in the assay on Staphylococcus aureus and 18 mm in the assay with Escherichia coli.
